# ChEMBL document CHEMBL4152184, “NB 06: From a simple lysosomotropic aSMase inhibitor to tools for elucidating the role of lysosomes in signaling apoptosis and LPS-induced inflammation” (Eur J Med Chem, 2018)
# Activity calls are given as the source filed them. No cut-off for these calls is given here.
# Legend:
# MONO-MAC-6 [1] = assay: Upregulation of IFNA13 mRNA expression level in LPS-stimulated human MONO-MAC-6 cells preincubated for 30 mins followed by LPS stimulation measured after 1 hr by qRT-PCR analysis relative to control; format: functional
# MONO-MAC-6 [2] = assay: Downregulation of CXCL10 mRNA expression level in human MONO-MAC-6 cells at 5 uM incubated for 30 mins measured after 6 hrs by oligonucleotide array hybridization assay relative to control; format: functional
# How it was run: (§1)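 Total RNA was isolated, transcribed and labeled with DY-647 dye, then co-hybridized with DY-548-labeled cDNA from untreated cells on an inflammation oligonucleotide chip (780 gene probes). Differential expression >1.5 was taken as significant.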
# MONO-MAC-6 [3] = assay: Upregulation of CXCL3 mRNA expression level in human MONO-MAC-6 cells at 5 uM incubated for 30 mins measured after 2 hrs by oligonucleotide array hybridization assay relative to control; format: functional
# MONO-MAC-6 [4] = assay: Upregulation of CXCL3 mRNA expression level in human MONO-MAC-6 cells at 5 uM incubated for 30 mins measured after 1 hr by oligonucleotide array hybridization assay relative to control; format: functional
# MONO-MAC-6 [5] = assay: Upregulation of CCL4 mRNA expression level in LPS-stimulated human MONO-MAC-6 cells at 5 uM preincubated for 30 mins followed by LPS stimulation measured after 2 hrs by oligonucleotide array hybridization assay (reference value: 5.78); format: functional
# [6] = target: T1, Sphingomyelin phosphodiesterase (Homo sapiens) (UniProt P17405); assay: Inhibition of mmLDL-stimulated acid sphingomyelinase in human PBMC lysates up to 2 uM preincubated for 30 mins followed by mmLDL stimulation measured after 4 hrs by YO-PRO-1/Hoechst 33342 staining based assay
# T1 sequence (whole entry): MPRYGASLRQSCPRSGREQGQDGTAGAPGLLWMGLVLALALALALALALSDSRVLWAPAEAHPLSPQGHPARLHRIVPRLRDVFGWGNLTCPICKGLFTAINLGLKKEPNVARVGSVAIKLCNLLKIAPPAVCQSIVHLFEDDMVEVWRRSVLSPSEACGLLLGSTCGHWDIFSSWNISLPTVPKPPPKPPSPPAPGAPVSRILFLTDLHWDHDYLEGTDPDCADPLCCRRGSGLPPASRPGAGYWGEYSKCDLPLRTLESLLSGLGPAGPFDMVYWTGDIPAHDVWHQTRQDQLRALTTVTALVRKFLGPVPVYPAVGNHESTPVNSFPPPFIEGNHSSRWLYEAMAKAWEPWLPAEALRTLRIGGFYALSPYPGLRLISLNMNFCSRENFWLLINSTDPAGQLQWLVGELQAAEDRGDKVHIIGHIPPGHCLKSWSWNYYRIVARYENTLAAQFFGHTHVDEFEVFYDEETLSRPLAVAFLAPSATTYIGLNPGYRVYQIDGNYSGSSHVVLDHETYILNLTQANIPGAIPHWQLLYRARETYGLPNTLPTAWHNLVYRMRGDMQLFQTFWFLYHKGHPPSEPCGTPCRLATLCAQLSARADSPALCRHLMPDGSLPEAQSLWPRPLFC
# MONO-MAC-6 [7] = assay: Upregulation of CXCL10 mRNA expression level in human MONO-MAC-6 cells at 5 uM incubated for 30 mins measured after 1 hr by oligonucleotide array hybridization assay relative to control; format: functional
# MONO-MAC-6 [8] = assay: Downregulation of TNFalpha mRNA expression level in human MONO-MAC-6 cells at 5 uM incubated for 30 mins measured after 4 hrs by qRT-PCR method relative to control; format: functional
# MONO-MAC-6 [9] = assay: Upregulation of CXCL2 mRNA expression level in LPS-stimulated human MONO-MAC-6 cells at 5 uM preincubated for 30 mins followed by LPS stimulation measured after 1 hr by oligonucleotide array hybridization assay (reference value: 1.42); format: functional
# MONO-MAC-6 [10] = assay: Upregulation of CXCL3 mRNA expression level in LPS-stimulated human MONO-MAC-6 cells at 5 uM preincubated for 30 mins followed by LPS stimulation measured after 2 hrs by oligonucleotide array hybridization assay (reference value: 3.24); format: functional
# [11] = target: T2, Acid ceramidase (Homo sapiens) (UniProt Q13510); assay: Inhibition of mmLDL-stimulated acid ceramidase in human PBMC assessed as ratio of C24:1-ceramide/lipid phosphate level at 10 uM preincubated for 30 mins followed by mmLDL stimulation measured after 4 hrs by HPLC method (reference value: 1.16); format: cell-based
# T2 sequence (whole entry): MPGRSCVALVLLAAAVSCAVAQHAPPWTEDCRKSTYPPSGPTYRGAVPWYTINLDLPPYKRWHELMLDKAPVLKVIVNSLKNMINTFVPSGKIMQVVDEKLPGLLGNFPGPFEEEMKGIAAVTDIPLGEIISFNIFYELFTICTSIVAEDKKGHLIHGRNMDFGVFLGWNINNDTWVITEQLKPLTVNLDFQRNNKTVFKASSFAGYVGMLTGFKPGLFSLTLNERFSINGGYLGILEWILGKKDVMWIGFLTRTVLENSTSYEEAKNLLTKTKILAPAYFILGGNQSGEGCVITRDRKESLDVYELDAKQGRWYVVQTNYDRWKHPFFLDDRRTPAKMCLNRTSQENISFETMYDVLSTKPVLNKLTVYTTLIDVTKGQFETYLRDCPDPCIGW
# How it was run: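 Human macrophages from primary culture were preincubated 30 min with 10 µM compound. They were then stimulated 4 h with mmLDL (54 µg/mL), TNFalpha (3 ng/mL) or exogenous C6-ceramide (10 µM), or left unstimulated. Individual ceramide species (C16 and C24:1) were quantified in the cell lipid extracts.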
# MONO-MAC-6 [12] = assay: Upregulation of IL23A mRNA expression level in human MONO-MAC-6 cells at 5 uM incubated for 30 mins measured after 1 hr by qRT-PCR method relative to control; format: functional
# MONO-MAC-6 [13] = assay: Downregulation of CXCL3 mRNA expression level in human MONO-MAC-6 cells at 5 uM incubated for 30 mins measured after 6 hrs by oligonucleotide array hybridization assay relative to control; format: functional; how it was run: as §1
# MONO-MAC-6 [14] = assay: Upregulation of CCL20 mRNA expression level in LPS-stimulated human MONO-MAC-6 cells at 5 uM preincubated for 30 mins followed by LPS stimulation measured after 1 hr by oligonucleotide array hybridization assay (reference value: 1.07); format: functional
# MONO-MAC-6 [15] = assay: Upregulation of IL23A mRNA expression level in LPS-stimulated human MONO-MAC-6 cells at 5 uM preincubated for 30 mins followed by LPS stimulation measured after 4 hrs by qRT-PCR method (reference value: 10.78); format: functional
# MONO-MAC-6 [16] = assay: Downregulation of IL23A mRNA expression level in human MONO-MAC-6 cells at 5 uM incubated for 30 mins measured after 6 hrs by qRT-PCR method relative to control; format: functional
# MONO-MAC-6 [17] = assay: Upregulation of PTX3 mRNA expression level in LPS-stimulated human MONO-MAC-6 cells at 5 uM preincubated for 30 mins followed by LPS stimulation measured after 4 hrs by oligonucleotide array hybridization assay (reference value: 4.65); format: functional
# MONO-MAC-6 [18] = assay: Downregulation of CCL20 mRNA expression level in human MONO-MAC-6 cells at 5 uM incubated for 30 mins measured after 2 hrs by oligonucleotide array hybridization assay relative to control; format: functional; how it was run: as §1
smiles,measurement,setting,value
COc1ccc(CCN(C)CCCn2c3ccccc3c3ccccc32)cc1,fold change (FC),MONO-MAC-6 [1],41.95
same,fold change (FC),MONO-MAC-6 [2],6.7
same,fold change (FC),MONO-MAC-6 [3],1.25
same,fold change (FC),MONO-MAC-6 [4],1.46
same,fold change (FC),MONO-MAC-6 [5],3.09
same,inhibition,[6],inactive
same,fold change (FC),MONO-MAC-6 [7],1.11
same,fold change (FC),MONO-MAC-6 [8],2.86
same,fold change (FC),MONO-MAC-6 [9],1.14
same,fold change (FC),MONO-MAC-6 [10],2.34
same,Ratio,[11],2.45
same,fold change (FC),MONO-MAC-6 [12],1.01
same,fold change (FC),MONO-MAC-6 [13],4.67
same,fold change (FC),MONO-MAC-6 [14],1.03
same,fold change (FC),MONO-MAC-6 [15],1.71
same,fold change (FC),MONO-MAC-6 [16],1.72
same,fold change (FC),MONO-MAC-6 [17],1.91
same,fold change (FC),MONO-MAC-6 [18],1
